In brackets after ≈: the same amount, converted by molar mass. Activity calls are given as the source filed them. The rule behind the calls is not given here.
Tests used:
Klebsiella aerogenes [1] = assay: Antibacterial activity against Enterobacter aerogenes ATCC 13048 after 18 hrs by two fold serial dilution method; assay type: functional; settings: ATCC 13048, 18 h
Klebsiella aerogenes [2] = assay: Antibacterial activity against AcrAB-TolC-over producing Enterobacter aerogenes CM-64 after 18 hrs by two fold serial dilution method; assay type: functional; settings: CM-64, 18 h
Klebsiella aerogenes [3] = assay: Inhibition of AcrAB-TolC efflux pump in Enterobacter aerogenes CM-64 assessed as effect on nalidixic acid MIC at 62.5 uM relative to control
Klebsiella aerogenes [4] = assay: Inhibition of AcrAB-TolC efflux pump in Enterobacter aerogenes ATCC 13048 assessed as effect on nalidixic acid MIC at 62.5 uM relative to control
Klebsiella aerogenes [5] = assay: Inhibition of AcrAB-TolC efflux pump in Enterobacter aerogenes ATCC 13048 assessed as effect on nalidixic acid MIC at 100 uM relative to control
Procedure, shortened: (§1)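 Nalidixic acid MIC (two-fold serial dilutions, about 10^6 cells/mL Mueller-Hinton broth, 18 h, 37 C) determined with a fixed sub-inhibitory level of compound present during incubation. Activity gain A = nalidixic acid MIC without compound divided by MIC with compound. PAbN at 0.050 mM served as reference inhibitor.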

Klebsiella aerogenes [6] = assay: Inhibition of AcrAB-TolC efflux pump in Enterobacter aerogenes CM-64 assessed as fold decrease in nalidixic acid MIC at 62.5 uM relative to control; procedure, shortened: as §1
Klebsiella aerogenes [7] = assay: Inhibition of AcrAB-TolC efflux pump in Enterobacter aerogenes ATCC 13048 assessed as fold decrease in nalidixic acid MIC at 62.5 uM relative to control; procedure, shortened: as §1
Klebsiella aerogenes [8] = assay: Inhibition of AcrAB-TolC efflux pump in Enterobacter aerogenes CM-64 assessed as fold decrease in nalidixic acid MIC at 100 uM relative to control; procedure, shortened: as §1
Klebsiella aerogenes [9] = assay: Inhibition of AcrAB-TolC efflux pump in Enterobacter aerogenes CM-64 assessed as fold decrease in nalidixic acid MIC at 333 uM relative to control; procedure, shortened: as §1

| SMILES | MIC (Klebsiella aerogenes [1]) [µM] | MIC (Klebsiella aerogenes [2]) [µM] | inhibition (Klebsiella aerogenes [3]) | inhibition (Klebsiella aerogenes [4]) | inhibition (Klebsiella aerogenes [5]) | fold change (FC) (Klebsiella aerogenes [6]) | fold change (FC) (Klebsiella aerogenes [7]) | fold change (FC) (Klebsiella aerogenes [8]) | fold change (FC) (Klebsiella aerogenes [9]) |
| --- | --- | --- | --- | --- | --- | --- | --- | --- | --- |
| NCCCN1C(=O)N(CC(=O)O)C(=O)C1(c1ccccc1)c1ccccc1 | 1250 (≈ 459 µg/mL) | 1250 (≈ 459 µg/mL) | inactive | inactive | – | – | – | – | – |
| O=C1NC(=O)C(c2ccccc2)(c2ccccc2)N1CCCCN1CCN(c2ccccc2)CC1 | > 500 | > 500 | – | – | inactive | – | – | – | – |
| NCCCCN1C(=O)N(CC(=O)O)C(=O)C1(c1ccccc1)c1ccccc1 | 1250 (≈ 477 µg/mL) | 1250 (≈ 477 µg/mL) | inactive | inactive | – | – | – | – | – |
| COc1ccccc1N1CCN(CCCN2C(=O)N(C)C(=O)C2(c2ccccc2)c2ccccc2)CC1 | > 500 | > 500 | – | – | inactive | – | – | – | – |
| COc1ccccc1N1CCN(CC(O)CN2C(=O)N(CC(=O)O)C(=O)C2(c2ccccc2)c2ccccc2)CC1 (configuration not stated) | 125 (≈ 69.8 µg/mL) | 250 (≈ 140 µg/mL) | – | – | – | 4 | 2 | – | – |
| O=C(O)CN1C(=O)N(CCCCCN2CCCN3CCCN=C23)C(c2ccccc2)(c2ccccc2)C1=O | 1250 (≈ 647 µg/mL) | 1250 (≈ 647 µg/mL) | inactive | inactive | – | – | – | – | – |
| COC(=O)CN1C(=O)N(CC(CN2CCN(c3ccccc3)CC2)OC(C)=O)C(c2ccccc2)(c2ccccc2)C1=O (configuration not stated) | 250 (≈ 146 µg/mL) | 250 (≈ 146 µg/mL) | – | – | – | – | – | – | – |
| CN1C(=O)N(CC(O)CN2CCN(c3ccccc3)CC2)C(c2ccccc2)(c2ccccc2)C1=O (configuration not stated) | > 500 | > 500 | – | – | inactive | – | – | – | – |
| CN1C(=O)N(CCCCCN2CCN(c3ccccc3)CC2)C(c2ccccc2)(c2ccccc2)C1=O | > 500 | > 500 | – | – | inactive | – | – | 4 | – |
| COC(=O)CN1C(=O)N(CC(O)CN2CCN(c3ccccc3)CC2)C(c2ccccc2)(c2ccccc2)C1=O (configuration not stated) | 5000 (≈ 2710 µg/mL) | 5000 (≈ 2710 µg/mL) | – | – | – | – | – | – | 4 |
| COC(=O)CN1C(=O)N(CC(O)CNC(C)C)C(c2ccccc2)(c2ccccc2)C1=O (configuration not stated) | 125 (≈ 54.9 µg/mL) | 125 (≈ 54.9 µg/mL) | inactive | inactive | – | – | – | – | – |
| COc1ccccc1N1CCN(CCCCN2C(=O)N(CC(=O)O)C(=O)C2(c2ccccc2)c2ccccc2)CC1 | 62.5 (≈ 34.8 µg/mL) | 250 (≈ 139 µg/mL) | – | – | – | 4 | 2 | – | – |
| CC(=O)OC(CN1CCN(c2ccccc2)CC1)CN1C(=O)N(C)C(=O)C1(c1ccccc1)c1ccccc1 (configuration not stated) | > 500 | > 500 | – | – | inactive | – | – | – | – |
| O=C(O)CN1C(=O)N(CCCN2CCCN3CCCN=C32)C(c2ccccc2)(c2ccccc2)C1=O | 1250 (≈ 612 µg/mL) | 1250 (≈ 612 µg/mL) | inactive | inactive | – | – | – | – | – |
| O=C(O)CN1C(=O)N(CCCCN2CCCN3CCCN=C23)C(c2ccccc2)(c2ccccc2)C1=O | 1250 (≈ 630 µg/mL) | 1250 (≈ 630 µg/mL) | inactive | inactive | – | – | – | – | – |

Further lines, results first:

| MIC (Klebsiella aerogenes [1]) [µM] | MIC (Klebsiella aerogenes [2]) [µM] | inhibition (Klebsiella aerogenes [3]) | inhibition (Klebsiella aerogenes [4]) | inhibition (Klebsiella aerogenes [5]) | fold change (FC) (Klebsiella aerogenes [6]) | fold change (FC) (Klebsiella aerogenes [7]) | fold change (FC) (Klebsiella aerogenes [8]) | fold change (FC) (Klebsiella aerogenes [9]) | SMILES |
| --- | --- | --- | --- | --- | --- | --- | --- | --- | --- |
| 1250 (≈ 741 µg/mL) | 1250 (≈ 741 µg/mL) | inactive | inactive | – | – | – | – | – | CCOC(=O)N1CCN(CCCCCCCCN2C(=O)N(CC(=O)OC)C(=O)C2(c2ccccc2)c2ccccc2)CC1 |
| 1250 (≈ 706 µg/mL) | 1250 (≈ 706 µg/mL) | inactive | inactive | – | – | – | – | – | CCOC(=O)N1CCN(CCCCCCN2C(=O)N(CC(=O)OC)C(=O)C2(c2ccccc2)c2ccccc2)CC1 |
| 1250 (≈ 665 µg/mL) | 1250 (≈ 665 µg/mL) | inactive | inactive | – | – | – | – | – | O=C(O)CN1C(=O)N(CCCCCCN2CCCN3CCCN=C23)C(c2ccccc2)(c2ccccc2)C1=O |
| > 500 | > 500 | – | – | inactive | – | – | – | – | COC(=O)CN1C(=O)N(CCCN2CCN(c3ccccc3)CC2)C(c2ccccc2)(c2ccccc2)C1=O |
| 1250 (≈ 671 µg/mL) | 1250 (≈ 671 µg/mL) | inactive | inactive | – | – | – | – | – | CCOC(=O)N1CCN(CCCCN2C(=O)N(CC(=O)OC)C(=O)C2(c2ccccc2)c2ccccc2)CC1 |
| 1250 (≈ 651 µg/mL) | 1250 (≈ 651 µg/mL) | inactive | inactive | – | – | – | – | – | COC(=O)CN1C(=O)N(CCCCCCCCN2CCNCC2)C(c2ccccc2)(c2ccccc2)C1=O |
| 1250 (≈ 688 µg/mL) | 1250 (≈ 688 µg/mL) | inactive | inactive | – | – | – | – | – | CCOC(=O)N1CCN(CCCCCN2C(=O)N(CC(=O)OC)C(=O)C2(c2ccccc2)c2ccccc2)CC1 |
| > 500 | > 500 | – | – | inactive | – | – | 4 | – | COC(=O)CN1C(=O)N(CCCCN2CCN(c3ccccc3)CC2)C(c2ccccc2)(c2ccccc2)C1=O |
| 1250 (≈ 653 µg/mL) | 1250 (≈ 653 µg/mL) | inactive | inactive | – | – | – | – | – | CCOC(=O)N1CCN(CCCCN2C(=O)N(CC(=O)O)C(=O)C2(c2ccccc2)c2ccccc2)CC1 |
| 1250 (≈ 512 µg/mL) | 1250 (≈ 512 µg/mL) | inactive | inactive | – | – | – | – | – | NCCCCCCN1C(=O)N(CC(=O)O)C(=O)C1(c1ccccc1)c1ccccc1 |

Source: ChEMBL document CHEMBL1914425, “Amine-alkyl derivatives of hydantoin: new tool to combat resistant bacteria” (2011)
